# S1P3 agonist = activates the human S1P3 receptor. AID 373. 60,000 tested, 0.1% active. Q99500. S1P3 NFAT-BLA reporter cells, agonism, FRET ratio; relative to 1 µM S1P, basal subtracted. activation, % at 4.5 µM;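 active = activation above the screen-wide mean plus 3 SD, cut at about 4.5% in these data, passing the limit was not always enough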
# Target sequence (Q99500 whole entry, looked up): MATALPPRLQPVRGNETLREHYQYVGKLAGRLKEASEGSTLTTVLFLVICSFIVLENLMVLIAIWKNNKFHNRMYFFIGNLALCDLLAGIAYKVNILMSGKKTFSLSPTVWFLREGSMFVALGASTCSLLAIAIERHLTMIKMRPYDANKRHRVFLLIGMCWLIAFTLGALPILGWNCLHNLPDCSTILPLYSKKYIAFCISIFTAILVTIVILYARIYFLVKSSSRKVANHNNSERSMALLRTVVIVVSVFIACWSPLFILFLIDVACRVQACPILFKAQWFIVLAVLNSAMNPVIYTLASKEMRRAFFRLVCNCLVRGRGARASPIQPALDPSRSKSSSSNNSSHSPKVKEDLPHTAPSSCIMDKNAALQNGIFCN
#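 material = human S1P3 NFAT-BLA reporter CHO cells | schedule = 4 h compound at 37 °C, 2 h substrate at RT | measured by = fluorescent BLA substrate, ex 405 nm, em 460/535 nm ratio | controls = 1 µM S1P reference | replication = primary once, confirmation triplicate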
# M1 agonist = activates the M1 muscarinic receptor | CHO-M1 cells, Fluo-4 calcium fluorescence, agonist mode; active compounds read high | B-score at 10 µM | 64,000 tested, 3% active | AID 626;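 active = fluorescence rise, raw or as B-score row- and column-corrected plate score, outside the 99.7% band of its plate's samples, either direction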
# Jurkat viability = reduces viability or proliferation of Jurkat cells; Jurkat E6.1 viability, ATP luminescence, 48 h; inhibition, % at 4 µM; 56,000 tested, 1.2% active; AID 463;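 active = inhibition above the mean inhibition of all tested compounds plus 3 SD, cut at about 28% in these data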
# JNK3 inh = JNK3 (human) kinase inhibition | purified JNK3 kinase activity, HTS | AID 746 | P53779 | 60,000 tested, 0.61% active | inhibition, % at 8 µM; in the data active = inhibition above about 17%;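 note: 0% = DMSO and 100% = reference inhibitor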
# M1 antag = M1 muscarinic receptor (rat) antagonism | B-score at 10 µM | P08482 | 64,000 tested, 3.4% active | AID 628 | CHO-M1 cells, Fluo-4 calcium, ACh EC80 antagonist mode; active compounds read low;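 active = calcium fluorescence response, raw or row-and-column corrected B-score, differing from the plate sample mean either way at a set confidence level, mostly lower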
# S1P1 ag pot = agonists and agonism potentiators of human S1P1 receptor | 56,000 tested, 0.57% active | activation, % at 9.5 µM | S1P1 CRE-bla cells, forskolin, beta-lactamase FRET, potentiator mode; S1P1 agonist co-added at EC20, 2 nM; 100% = saturating reference agonist, 0% = basal | P21453;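 active = activation above a cutoff set at the mean activation of all tested compounds plus 3 SD, cut at about 54% in these data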;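 note: forskolin at 4 µM as EC80 and the EC20 agonist is SEW2871; 100% = SEW2871 at its EC100 plus forskolin at EC80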
# Starred values were filed as active, the others as inactive; · = not tested or not shown. A selection: hits, their analogues and other compounds. The true share with any hit is near 7.4%.
SMILES,S1P3 agonist,M1 agonist,Jurkat viability,JNK3 inh,M1 antag,S1P1 ag pot
Cc1ccc(-c2nnc(SCc3ccccc3F)o2)cc1,0,1,1,2,-0.44,93*
CC1CCN(c2nc(-c3ccccc3)cc(C(F)(F)F)n2)CC1,·,1.3,·,·,-0.12,·
COCCOC(=O)c1[nH]c2c(c1C)C(=O)CC(c1ccc(F)cc1)C2 (stereo not drawn),0,-0.1,75*,4,0.087,29
Cn1nnnc1SCC(=O)Nc1ccc(Oc2ccc(Cl)cc2)cc1,0,0.8,51*,-2,-0.38,·
COc1cc(C(=O)N2CCN(c3ncnc4sc(C)c(C)c34)CC2)cc(OC)c1OC,-2,-1.1,76*,2,-0.44,37
CCOCCCNC(=O)c1ccc(CS(=O)(=O)Cc2ccc(C)cc2)o1,-1,-0.95,6,-1,0.4,-4
COc1cc(-c2nc(-c3cccc(C)c3)no2)cc(OC)c1OC,-1,·,3,2,·,-18
CC1CCN(S(=O)(=O)c2ccc(Cl)cc2)CC1,-2,0.6,9,4,-0.0098,-6
CCOC(=O)c1oc2ccc3c(c2c1C)C(=O)CC1(CCN(C(=O)OCC)CC1)O3,-1,2.3,2,7,-0.55,-10
CN(C)CC(C(=O)c1ccccc1)c1ccccc1 (stereo not drawn),-1,0.65,101*,5,-1.6,82
CCc1ccc(CNc2ccc(O)cc2)cc1,-1,-0.21,38*,-1,-0.19,-15
CCCCn1c(-c2cc(Cl)ccc2OC)n[nH]c1=S,0,1.6,-4,1,-0.28,1
Cc1cc(NC(=O)CSc2nnc3c(C)cc4c(C)ccc(C)c4n23)no1,0,0.11,90*,1,0.28,16
CCOC(=O)c1[nH]c(=O)[nH]c1COC(=O)c1cc2ccccc2o1,-1,0.02,-2,3,0.58,·
COc1ccc(-c2nc(-c3cccc(C(F)(F)F)c3)no2)cc1OC,-2,-0.54,2,-6,0.23,75*
COC(=O)C1CCN(c2nc3ccccc3nc2C(C#N)C(=O)NCCc2ccccc2)CC1 (stereo not drawn),-3,25*,·,2,0.11,-2
Cc1cccc(Cn2cnc3c(nnn3Cc3ccc(Cl)cc3)c2=O)c1,-1,1.6,2,-1,-0.49,-13
CCN1CCN(c2ncc3c(n2)CC(c2cc(OC)c(OC)c(OC)c2)CC3=O)CC1 (stereo not drawn),-1,-0.31,80*,-3,-0.73,-16
C=CCn1c(SCc2nc3ccccc3c(=O)[nH]2)nnc1-c1cc2cc(Cl)ccc2o1,-1,0.28,-9,-2,0.44,·
COc1ccc(-c2nc(-c3cccc(C)c3)no2)cc1OC,0,-0.92,4,2,-0.56,108*
C=CCn1cnc2c(c1=O)c1nc3ccccc3nc1n2-c1ccccc1,0,0.02,-9,-3,-14*,1
CSCc1nnc(NC(=O)c2ccc(S(=O)(=O)N(CC(C)C)CC(C)C)cc2)o1,0,-0.86,88*,7,0.44,17
Cc1sc2nc(-c3cccs3)nc(N3CCCN(C)CC3)c2c1C,0,-0.0084,0,-8,-2.2*,6
CC1CCCC(NC(=O)CN(C)S(=O)(=O)c2cccc3cccnc23)C1C (stereo not drawn),0,0.032,1,-5,0.64,-22
CCOc1c(Br)ccc2c1sc1nc[nH]c(=O)c12,-1,0.26,0,5,0.8,39
SMILES,S1P3 agonist,M1 agonist,Jurkat viability,JNK3 inh,M1 antag,S1P1 ag pot
Cc1ccc2cc(CN(C)C(=O)C3CCCO3)c(=O)[nH]c2c1 (stereo not drawn),1,0.96,-6,5,1.5,-4
Cc1cc(C(=O)CSc2nnc(-c3cccc(F)c3)n2N)c(C)n1Cc1ccc2c(c1)OCO2,0,1,37*,-1,-0.65,44
Cn1c(N)c(C(=O)COC(=O)c2ccco2)c(=O)n(C)c1=O,0,-0.26,-4,4,0.28,-12
CCC(C)(C)NC(=O)C(c1cccn1C)N(C(=O)Cn1nnc2ccccc21)c1ccccc1OC (stereo not drawn),-1,-0.29,5,3,0.2,19
O=c1c2ccccc2oc2nc(-c3ccco3)n(Cc3ccccc3)c(=O)c12,0,-0.73,-4,8,0.2,-18
COc1ccc(-n2c(=O)c3ccccc3n(CC(=O)NC3CCCC3)c2=O)cc1,-1,·,0,1,·,1
COc1ccc(Nc2cc(C)nc3ncnn23)c(OC)c1,1,-0.29,-9,2,-0.42,-20
Cc1noc(/C=C/N(C)C)c1S(=O)(=O)N(C)CC(=O)N1CCc2ccccc21,-1,0.52,4,-9,-0.0052,29
CCN(CC)CCNC(=O)C1c2cc(OC)c(OC)cc2C(=O)N2CCc3ccccc3C12 (stereo not drawn),-2,-0.19,1,-9,0.12,-31
O=c1c2sc3nc(N4CCOCC4)c4c(c3c2ncn1Cc1ccco1)CCCC4,1,0.94,·,3,1,-64
CCOC(=O)c1c(C)c(C(=O)Nc2cc(OC)ccc2OC)c(C)n1CC,-1,0.78,35*,1,0.34,-28
CC(C)n1cc(/C=C(\C#N)S(=O)(=O)c2ccccc2)c2ccccc21,0,0.02,-3,-5,0.26,-14
O=C(N1CCCCC1)C1(c2ccccc2)CCOCC1,0,0.64,-1,1,0.28,-2
O=C(Nc1ccc(N2CCCCC2)c(Cl)c1)c1cccnc1,0,0.023,33*,-2,-0.15,40
COc1ccc(/C=N/n2c(N)nc3ccccc32)cc1OC,-1,·,1,48*,·,-19
CCCCn1cc(SCC(=O)O)c2ccccc21,-1,-0.55,-5,-9,21*,·
CCOC(=O)CN1C(=O)C(C)(C)Oc2ccc(C(=O)Nc3ccccc3OC)cc21,0,0.45,8,5,-0.21,90*
CCN1CCN(Cc2ccccc2NC(=O)Nc2ccc(C)cc2)CC1,-1,-0.46,-10,0,-1,-16
O=C1CCCc2nn(-c3ccccc3)c(-c3ccncc3)c21,-1,0.14,-2,30*,-1.4,7
CC(C)N(C(=O)NC(=O)NCC1CCCO1)S(C)(=O)=O (stereo not drawn),-1,0.27,4,-3,0.44,11
CCOc1cccc(NC(=O)C2CCCN(S(=O)(=O)c3ccc(-n4cnnn4)cc3)C2)c1 (stereo not drawn),0,-0.2,1,21*,-0.22,14
CC1CCN(c2nc3c(c(=O)[nH]c(=O)n3C)n2Cc2ccccc2)CC1,-1,0.37,2,5,-0.41,7
COc1ccc(C(=O)Nc2ccccc2)cc1S(=O)(=O)Nc1cc(C)on1,-2,0,14,-12,-0.46,2
Cc1ccc(CC2CC(=O)N(c3ccncc3)C2=O)cc1 (stereo not drawn),0,0.16,-5,-1,-0.34,-23
COc1ccc(C(=O)c2ccc(OC)c(N)c2)cc1N,-2,0.0077,62*,0,0.93,-3
CCC1Oc2ccc(C)cc2N(CC(=O)N(Cc2cccnc2)Cc2ccc(C)o2)C1=O (stereo not drawn),0,4.4*,5,6,-1.5,3
Cc1nnc(SC(=O)N2c3ccccc3Sc3ccccc32)s1,0,-0.78,17,-7,-1.6,115*
